C2C12 statin: suppression of simvastatin myotoxicity; C2C12 myotubes + simvastatin, ATP luminescence, 48 h; scaled: DMSO 0, geranylgeraniol control 100; rescue of ATP level, % at 7.49 µM; 0.78% of 330,000 active; AID 602340;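 active = mean ATP rescue above about 67%, or every replicate alone reaching that limit, limit read from the data, passing the limit was not always enough; inconclusive = no clear call, values can overlap the other calls; inactive = mean under the limit and some replicate under it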;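 also: myotubes were challenged with 10 µM simvastatin during compound exposure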
FGF22 binding: FGF22 (human) thermal shift binding. 1.5% of 340,000 active. recombinant FGF22 thermal shift, SYPRO orange fluorescence; percent of sucrose octasulfate shift, DMSO zero. activity (Tm shift, normalised), % at 9.99 µM;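 active = mean Tm shift, scaled 0 neutral to 100 positive control, at about 1.3% or above, every replicate too, limit read from the data; inconclusive = no clear call, values can overlap the other calls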
Target sequence (Q9HCT0 whole entry, looked up): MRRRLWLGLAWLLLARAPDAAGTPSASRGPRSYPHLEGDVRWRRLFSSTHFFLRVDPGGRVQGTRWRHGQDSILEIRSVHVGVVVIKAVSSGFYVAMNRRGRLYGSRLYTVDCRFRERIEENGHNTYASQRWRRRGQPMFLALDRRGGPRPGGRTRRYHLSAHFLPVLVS
E-selectin induc: induces E-selectin expression in human endothelial cells. P16581. HUVEC E-selectin immunofluorescence imaging; normalized: neutral wells 0, TNF-alpha wells 100. activation, % at 7.58 µM. 0.37% of 260,000 active;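 active = mean E-selectin-positive cell signal at least 10% of the positive control, reached in at least 60% of replicates, without over 20% cell loss; inconclusive = no rule given, readout overlaps actives, possibly toxicity-flagged; inactive = the rest, including those meeting only one limit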
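System: HUVEC / Compound: single concentration / Signal: immunofluorescence imaging / Read-out: percent E-selectin-positive cells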
Xi reactivation: X-chromosome reactivation activator; activation, % at 7.58 µM; AID 743238; XiGFP mouse fibroblasts, % GFP-positive cells imaging, 3 d; cells co-treated with 5-aza-dC sensitizer; scaled so ellipticine positive control = 100%; 0.055% of 360,000 active;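 active = mean normalized replicate activation at least 10% and every replicate at or above 10%; inconclusive = only one of the two criteria met; inactive = mean below 10% and not all replicates reach 10%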;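 also: 0% = median of on-plate neutral control wells and 100% = ellipticine 6 µM median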
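assay system = SV40-immortalized XiGFP fibroblast cells, line 68-5-11 | buffer or medium = DMEM plus 5-aza-dC sensitizer | doses = single-point pinned compound dosing | times = 3-day compound exposure, then 15 min fixation at room temperature | benchmarks = positive control ellipticine, 6 µM final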
PglD DTNB: inhibitors of Campylobacter jejuni PglD acetyltransferase; purified PglD enzyme, DTNB colorimetric CoA detection; inhibition, % at 12.5 µM; 0.098% of 360,000 active; AID 602405; in the data active = inhibition above about 16%, passing the limit was not always enough; inconclusive = no clear call, values can overlap the other calls
DENV2 CPE rescue: inhibitors of DENV2 cytopathic effect. CPE inhibition, % at 9.99 µM. DENV2-infected cells, cytopathic effect rescue, plate reader. 1.7% of 350,000 active; in the data active = CPE inhibition above about 20%, passing the limit was not always enough; inconclusive = no clear call, values can overlap the other calls; tested in BHK-21 cells;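 also: 0% = median of neutral control wells and 100% = median of positive control wells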
An asterisk follows results filed as active; u = inconclusive; x = no result given. Sampled rows, rich in hits. Any-hit rate of the full collection: about 3.3%.

SMILES | C2C12 statin | FGF22 binding | E-selectin induc | Xi reactivation | PglD DTNB | DENV2 CPE rescue
CC(CN1CCCCC1)OC(=O)c1ccco1 (stereo not given) | 3 | 0 | 39* | 0 | 1 | 19
O=C(N[C@@H]1C=C[C@H](CC(=O)N2CCc3ccccc3C2)O[C@@H]1CO)C1CCC1 | x | x | 1 | 0 | x | 98*
COc1ccc(C2=CC(=O)C[C@H](c3ccc(OC)c(OC)c3)C2)cn1 | -8 | 0 | x | 0 | -1 | 5
C[C@@H]1CN([C@H](C)CO)C(=O)Cc2cc(NS(=O)(=O)c3ccccc3)ccc2O[C@H]1CN(C)C(=O)Nc1ccccc1 | 28 | 0 | 0 | 0 | -2 | -1
C/C=C/c1ccc([C@H]2[C@H]3CN(C(=O)Nc4ccc(OC)cc4)CC(=O)N3[C@H]2CO)cc1 | x | x | 1 | 0 | x | u
CCCCN1C=C(C(C)=O)C(=O)CC1 | -4 | 0 | 0 | 0 | -2 | 47*
O=C(C[C@H]1C=C[C@@H](NC(=O)C2CC2)[C@@H](CO)O1)NCCCN1CCOCC1 | 2 | 1 | -1 | 0 | 5 | 1
O=C(NNC(=S)Nc1ccccc1)C1CCCCC1 | x | 44* | x | 0 | x | -12
Cc1oc(/N=C/c2cccc3ccccc23)c(C#N)c1C | x | 0 | x | x | -3 | -10
CC1CCN(c2ncnc3c2cnn3Cc2ccc(Cl)cc2)CC1 | 172* | x | x | x | 0 | x
CN(Cc1ccccc1Cl)C(=O)C1CC(=O)N(c2ccc3c(c2)OCCO3)C1 (stereo not given) | 0 | -1 | x | 0 | -1 | 2
CCC(=O)N1CC2(CN(Cc3ccccc3Cl)C2)c2c([nH]c3cc(OC)ccc23)[C@H]1CO | x | 0 | 0 | 0 | x | 0
COc1cccc(-c2ccc([C@@H]3[C@H]4CN(C(=O)c5ccc(F)cc5)CCCCN4[C@H]3CO)cc2)c1 | -38 | 0 | 0 | 0 | 2 | 6
CCC(=O)N1C[C@H](C)[C@H](OC)CN(C)C(=O)c2cc(NC(=O)NC3CCCC3)ccc2OC[C@@H]1C | x | 0 | 0 | 0 | x | 39*
O=C(NNc1nc2c(F)cc(F)cc2s1)c1ccccc1 | x | 43* | x | 0 | x | -3
C=CCN1C=C2C(=O)C(C)(OC(=O)CCC(=O)OC)C(=O)C=C2C=C1C1CC1 (stereo not given) | -4 | 0 | x | 0 | 0 | 50*
C[C@H](CO)N1C[C@H](C)[C@H](CN(C)CC2CC2)Oc2ccc(NC(=O)Nc3ccc(F)cc3)cc2CC1=O | -21 | -1 | x | x | -2 | 42*
C[C@H]1CN([C@@H](C)CO)C(=O)Cc2cc(NC(=O)C3CCCCC3)ccc2O[C@H]1CN(C)Cc1ccc(-c2ccccc2)cc1 | -7 | 0 | 0 | 0 | 3 | -2
C[C@@H]1CN([C@H](C)CO)S(=O)(=O)c2ccc(C3=CCCC3)cc2O[C@@H]1CN(C)Cc1cccnc1 | -7 | 0 | 0 | 0 | -1 | -2
O=C(C[C@@H]1C[C@H]2c3cc(NC(=O)c4cccnc4)ccc3O[C@H]2[C@H](CO)O1)NC1CCCC1 | x | x | 0 | 0 | x | -2
CN(Cc1ccccc1)S(=O)(=O)c1cccc2nsnc12 | x | 44* | 9 | 0 | x | -2
CN(C)S(=O)(=O)c1ccccc1C#N | -9 | 0 | x | x | 3 | 0
COc1ccc2[nH]c(=O)c(C(c3nnnn3CC3CCCO3)N3CCCCC3)cc2c1 (stereo not given) | x | 43* | x | 0 | x | 1
Nc1[nH]c(C(=O)c2ccc(Br)cc2)c(-c2c(F)cccc2F)c1C(=O)NCCc1c[nH]c2ccccc12 | x | 0 | 0 | 0 | x | 39*
COC(=O)C[C@H]1CC[C@H]2[C@@H](COc3ccc(NC(=O)Nc4ccc(C#N)cc4)cc3C(=O)N2C)O1 | x | 0 | 0 | 0 | x | 17
SMILES | C2C12 statin | FGF22 binding | E-selectin induc | Xi reactivation | PglD DTNB | DENV2 CPE rescue
COc1ccc(/C=N/N2CCN(c3ccc(Cl)cc3)CC2)cc1 | 8 | 0 | x | 0 | -1 | 2
COc1ccc(CN2C[C@@H](O)COC[C@H]3O[C@H](CC(=O)NCCN4CCCC4)CC[C@@H]32)cc1 | -4 | 0 | 0 | 0 | 2 | 1
C/C=C/c1ccc2c(c1)O[C@H](CN(C)C(=O)Nc1ccc(C(F)(F)F)cc1)[C@@H](C)CN([C@@H](C)CO)S2(=O)=O | -31 | -1 | 1 | -1 | 3 | 11
Cc1cc(C(=O)CSc2nn3c(=O)c(C(C)(C)C)nnc3s2)c(C)n1C1CC1 | x | 1.7* | x | 0 | x | 3
O=C(Nc1nc2c(s1)CN(Cc1ccccc1)CC2)C1CCCC1 | x | 0 | 9 | 0 | x | 8
O=C(NC1CCSc2ccccc21)c1cccc(OC(F)F)c1 (stereo not given) | 67* | 0 | 2 | 0 | 9 | -2
Cc1ccc(S(=O)(=O)N(C)C[C@H]2Oc3c(NC(=O)Nc4cccc5ccccc45)cccc3C(=O)N([C@H](C)CO)C[C@@H]2C)cc1 | 3 | -1 | 0 | 1 | -2 | 35*
COc1ccc(OC)c(-c2cc(C(=O)NC3CCCC3)c3ccccc3n2)c1 | 3 | 0 | 0 | 0 | 2 | 36*
O=C(Nc1ccccc1)N1C[C@@H]2[C@H](c3ccccc31)[C@H](CO)N2Cc1cocn1 | 36 | -2 | 0 | 0 | 2 | u
CC(=O)c1c(C(C)=O)c(C)n(Cc2ccc(Cl)cc2)c1C | 144* | x | x | x | 1 | x
CO[C@@H]1CN(C)C(=O)c2ccc(NC(C)=O)cc2OC[C@@H](C)N(S(C)(=O)=O)C[C@H]1C | 11 | 0 | 0 | 0 | -1 | 94*
Brc1ccc2[nH]c3c(c2c1)CCC3 | -4 | 0 | 1 | 0 | 4 | -2
Cc1ccc(S(=O)(=O)N[C@@H]2CCCN(Cc3ccc(OCCO)cc3)C2)cc1 | x | 0 | x | x | 0 | -4
CC(C)c1ccc(/C=N/NC(=O)c2cccc(S(=O)(=O)N3CCOCC3)c2)cc1 | -12 | 44* | 0 | 0 | 2 | -2
Cc1nc2sc(-c3ccccc3)cc2c(=O)n1N | -67 | 0 | x | 0 | 4 | 5
Cc1cccc(C)c1NS(=O)(=O)c1ccc(OCCNS(C)(=O)=O)cc1 | -3 | 43* | x | 0 | x | 5
O=C(C[C@@H]1CC[C@@H]2[C@H](COC[C@H](O)CN2C(=O)c2ccccc2)O1)Nc1ccc(-c2ccccc2)cc1 | -15 | x | 0 | 0 | 0 | 44*
